Bioassay records: PubChem, Broad Institute
This excerpt belongs to a sample that is enriched for hits.
XiGFP reactiv – activators of inactive X chromosome reactivation, primary screen, imaging, XiGFP fibroblasts, GFP high-content imaging, set 2; XiGFP mouse fibroblasts, % GFP-positive cells imaging, 3 d; cells co-treated with 5-aza-dC sensitizer; scaled so ellipticine positive control = 100%; activation, % at 7.58 µM; 0.055% of 360,000 active;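 active = mean normalized replicate activation at least 10% and every replicate at or above 10%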;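 also: 0% = median of on-plate neutral control wells and 100% = ellipticine 6 µM median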
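assay system = SV40-immortalized XiGFP fibroblast cells, line 68-5-11 | buffer or medium = DMEM plus 5-aza-dC sensitizer | doses = single-point pinned compound dosing | times = 3-day compound exposure, then 15 min fixation at room temperature | benchmarks = positive control ellipticine, 6 µM final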
E-selectin induc – E-selectin induction in HUVECs, primary screen, imaging, HUVEC, immunofluorescence imaging, single point; activation, % at 7.58 µM; AID 686992, 2013; 0.37% of 260,000 active; normalized: neutral wells 0, TNF-alpha wells 100; P16581;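 active = mean E-selectin-positive cell signal at least 10% of the positive control, reached in at least 60% of replicates, without over 20% cell loss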
Target sequence (P16581 whole entry, looked up): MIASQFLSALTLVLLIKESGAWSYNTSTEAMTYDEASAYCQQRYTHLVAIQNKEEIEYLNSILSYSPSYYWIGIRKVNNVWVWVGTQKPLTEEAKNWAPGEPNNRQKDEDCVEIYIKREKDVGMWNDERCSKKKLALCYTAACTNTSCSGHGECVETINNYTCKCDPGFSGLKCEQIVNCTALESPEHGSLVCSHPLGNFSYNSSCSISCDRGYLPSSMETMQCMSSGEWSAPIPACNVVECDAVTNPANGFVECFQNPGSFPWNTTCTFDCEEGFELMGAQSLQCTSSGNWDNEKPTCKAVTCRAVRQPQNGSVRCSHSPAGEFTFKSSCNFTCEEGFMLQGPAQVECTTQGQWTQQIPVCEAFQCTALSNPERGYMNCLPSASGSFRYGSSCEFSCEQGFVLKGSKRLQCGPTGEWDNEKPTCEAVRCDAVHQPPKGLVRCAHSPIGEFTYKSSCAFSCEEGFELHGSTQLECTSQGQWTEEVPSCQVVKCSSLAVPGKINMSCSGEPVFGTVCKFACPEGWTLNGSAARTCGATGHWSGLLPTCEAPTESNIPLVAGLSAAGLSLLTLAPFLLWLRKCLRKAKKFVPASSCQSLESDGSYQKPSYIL
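Test system: HUVEC | Signal: Immunofluorescence imaging | Read-out: Percent E-selectin-positive cells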
* hit, by the source's call; ! = repeats disagree.

Results for COc1cccc(CNC(=O)CN2C(=O)COc3ccc(S(=O)(=O)N4CCCC4)cc32)c1 ?
XiGFP reactiv: 0

What do the screens show for `Cc1ccc(S(=O)(=O)N(C)C[C@@H]2Oc3ccc(NC(=O)NC4CCCCC4)cc3C(=O)N([C@H](C)CO)C[C@H]2C)cc1`?
XiGFP reactiv: 0; E-selectin induc: 1

How did CCOC(=O)Cc1nn(CC)c(=O)c2ccccc12 do in these assays?
XiGFP reactiv: 0

How did CCC(=O)N/N=C/c1ccc(-c2ccc([N+](=O)[O-])cc2)o1 do in these assays?
XiGFP reactiv: 0

What do the screens show for `Cc1ccc(NC(=O)Nc2ccc(F)c(Cl)c2)cc1`?
XiGFP reactiv: 1; E-selectin induc: 0

How did C[C@H](CO)N1C[C@H](C)[C@@H](CN(C)S(=O)(=O)c2cccs2)Oc2c(NC(=O)Cn3cnnn3)cccc2C1=O do in these assays?
XiGFP reactiv: -1

Results for Cc1onc(-c2ccccc2)c1-c1ccnn1C(=O)NC(C)C ?
XiGFP reactiv: 0

How did C[C@H]1CN([C@@H](C)CO)C(=O)c2cc(-c3cccc(C#N)c3)cnc2O[C@@H]1CN(C)C(=O)C1CCCCC1 do in these assays?
XiGFP reactiv: -1; E-selectin induc: 0

Results for CCOC(=O)/C=c1\s/c(=C\c2ccc3cc(OC)ccc3c2)c(=O)n1CC(=O)NCc1ccc2c(c1)OCO2 ?
XiGFP reactiv: 28*

What do the screens show for `COc1ccc(S(=O)(=O)N(C)C[C@@H]2Oc3ccc(NS(=O)(=O)c4c(C)noc4C)cc3C(=O)N([C@@H](C)CO)C[C@H]2C)cc1`?
XiGFP reactiv: 0; E-selectin induc: 189*

Results for COc1ccc(Nc2ccccc2NC(=O)c2ccccc2Br)cc1 ?
XiGFP reactiv: 0; E-selectin induc: 0

What do the screens show for `Cc1noc(C)c1S(=O)(=O)Nc1ccc2c(c1)C(=O)N([C@H](C)CO)C[C@@H](C)[C@@H](CN(C)Cc1ccc3c(c1)OCO3)O2`?
XiGFP reactiv: 0; E-selectin induc: 44*

Results for CC(C)NC(=O)N(C)C[C@@H]1Oc2c(NC(=O)c3ccc(-c4nccs4)cc3)cccc2C(=O)N([C@@H](C)CO)C[C@@H]1C ?
XiGFP reactiv: 0; E-selectin induc: 81*

Results for C[C@H]1CN([C@@H](C)CO)C(=O)c2cc(NC(=O)CCCCCC(=O)Nc3ccccc3N)ccc2O[C@H]1CN(C)C(=O)Nc1ccc(F)cc1 ?
XiGFP reactiv: 0; E-selectin induc: 44*

Results for C[C@@H]1CN([C@@H](C)CO)C(=O)c2cccc(NS(=O)(=O)c3cn(C)cn3)c2O[C@H]1CN(C)Cc1ccncc1 ?
XiGFP reactiv: -1; E-selectin induc: 53*

What do the screens show for `O=Nc1c(-c2c(O)[nH]c3cc(Br)ccc23)[nH]c2ccccc12`?
XiGFP reactiv: 0; E-selectin induc: 66*

Results for COc1ccc(-c2coc3cc(O)cc(O)c3c2=O)cc1 ?
XiGFP reactiv: 0; E-selectin induc: 1

What do the screens show for `CCS(=O)(=O)Nc1ccc2c(c1)C(=O)N(C)C[C@@H](OC)[C@H](C)CN(Cc1ccccn1)[C@H](C)CO2`?
XiGFP reactiv: 0; E-selectin induc: 0

How did C[C@H]1CN([C@@H](C)CO)C(=O)c2cccc(NC(=O)c3ccc(-c4nccs4)cc3)c2O[C@@H]1CN(C)C do in these assays?
XiGFP reactiv: -1; E-selectin induc: 6

Results for C[C@H](CO)N1C[C@H](C)[C@@H](CN(C)C(=O)Nc2ccc3c(c2)OCO3)Oc2ccc(NC(=O)c3ccncc3)cc2C1=O ?
XiGFP reactiv: 0

How did CC(=O)c1ccc(N2CCc3ccccc3C2)c([N+](=O)[O-])c1 do in these assays?
XiGFP reactiv: 0; E-selectin induc: 70*

Results for CCc1nc(=O)c(-c2ccccc2)c(C)n1-c1ccccc1 ?
XiGFP reactiv: 0; E-selectin induc: 43*

What do the screens show for `C[C@@H]1CN([C@@H](C)CO)C(=O)c2cc(NC(=O)Cc3ccccc3)ccc2O[C@@H]1CN(C)S(=O)(=O)c1ccc(Cl)cc1`?
XiGFP reactiv: 0; E-selectin induc: -14

What do the screens show for `C[C@H](CO)N1C[C@H](C)[C@H](CN(C)S(=O)(=O)c2ccc(Cl)cc2)Oc2ccc(NC(=O)Cc3ccccc3)cc2C1=O`?
XiGFP reactiv: 0; E-selectin induc: 36*

What do the screens show for `O=C(NC1CCCC1)C1C(c2ccc(C(F)(F)F)cc2)=Nc2ccccc2N1C(=O)c1ccco1` (stereo not given)?
XiGFP reactiv: 0; E-selectin induc: 1
